Screening data (PubChem BioAssay)
Tb MetRS inh: T. brucei MetRS inhibitors, primary screen, biochemical, luminescence. methionyl-tRNA synthetase (Trypanosoma brucei brucei). purified T. brucei MetRS, ATP depletion, Kinase-Glo luminescence. inhibition, % at 11.9 µM. actives 0.4% (n = 360,000). AID 624268, 2012;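 active means inhibition above a per-plate cutoff of the control wells' mean inhibition plus 3 SD, cut at about 5.5% in these data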
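Material: T. brucei methionyl-tRNA synthetase, purified; reagent: substrates ATP, L-methionine and bulk Escherichia coli tRNA; dosing: 11.9 µM single point; timing: 15 min plus 2 h at 25 °C; detection: luminescence of leftover ATP; evaluation: % inhibition; control set: DMSO-only wells as low control; replicates: singlicate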
A1 inh: caspase 3/7 activation in MEF A1-2A-BIM cells, primary screen, A1 inhibitor project, cell-based, luminescence, HTS; actives 0.066% (n = 330,000); Caspase-Glo 3/7 luminescence, 3 h; percent of clofoctol response, vehicle zero; AID 2462, 2010; caspase activation, % (no concentration beside the values);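 active means over half of replicate activation scores above 10%, or exactly half above 10 with the replicate mean above 10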
NALP1 yeast inh: NALP1 inflammasome inhibitors in reconstituted yeast, colorimetric, S. cerevisiae, triplicate retest. S. cerevisiae NALP1/ASC/caspase-1 growth, X-gal OD620, 72 h. inhibition, % at 10 µM. actives 0.61% (n = 280,000); in the data active means inhibition mostly above about 24%, no sharp cut-off; inactive means mostly below about 32%
NALP3 yeast inh: NALP3 inflammasome inhibitors in reconstituted yeast, primary screen, luminescence, uHTS; Yeast reconstituted NLRP3/ASC/caspase-1, beta-gal luminescence, 24 h; inhibition, % at 10 µM; actives 0.39% (n = 330,000); AID 2825, 2010;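 active means inhibition of 50% or more; inactive means inhibition below 50%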
MC4R barr agon: MC4R agonists recruiting beta-arrestin, primary screen, cell-based, luminescence, agonist arm of biased-ligand search | AID 540308, 2011 | activation, % at 8.9 µM | Melanocortin receptor 4 (Homo sapiens), P32245 | U2OS MC4R beta-arrestin complementation; percent of melanotan II response, DMSO zero | actives 0.98% (n = 360,000);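 active means activation above a per-plate cutoff, the mean activation of sample wells on that plate plus 3 SD, cut at about 8% in these data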
Target sequence (P32245 whole entry, looked up): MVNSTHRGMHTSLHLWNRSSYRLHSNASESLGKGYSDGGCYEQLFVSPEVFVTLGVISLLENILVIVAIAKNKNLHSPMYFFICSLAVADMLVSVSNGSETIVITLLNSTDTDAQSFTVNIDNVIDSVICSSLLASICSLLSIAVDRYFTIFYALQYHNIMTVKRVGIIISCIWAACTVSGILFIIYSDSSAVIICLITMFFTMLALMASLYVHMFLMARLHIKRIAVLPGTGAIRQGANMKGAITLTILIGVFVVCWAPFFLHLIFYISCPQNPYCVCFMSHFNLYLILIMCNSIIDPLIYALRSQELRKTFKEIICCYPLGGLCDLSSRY
MC4R antagonist: MC4R antagonists of cAMP signaling, primary screen, cell-based, TR-FRET, antagonist arm of biased-ligand search | Melanocortin receptor 4 (Homo sapiens), P32245 | MC4R-expressing cells, MTII-stimulated cAMP, LANCE TR-FRET | inhibition, % at 6.5 µM | actives 0.48% (n = 360,000) | AID 540295, 2011;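 active means inhibition above its plate's cutoff, the mean of tested wells on that plate plus 3 SD, cut at about 29% in these data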
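Test system: U2OS cells stably expressing human melanocortin 4 receptor (MC4R); also added: Melanotan II challenge; compound: 6.5 µM single dose; timing: 30-min compound preincubation, 1-h Melanotan II challenge, 1-h detection, room temperature; signal: Eu-cAMP/anti-cAMP TR-FRET, emission 671 nm; repeats: one well per compound, no replicates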
Numbers stand for hits; i = inactive; nt = no result given. Only some compounds are listed: those with a hit (about 2.5% of all), similar ones and a draw of the others.

SMILES | Tb MetRS inh | A1 inh | NALP1 yeast inh | NALP3 yeast inh | MC4R barr agon | MC4R antagonist
COc1ccc(-c2cc3c(=O)n(CC(=O)NCc4ccc(C)cc4)ncn3n2)cc1 | i | i | i | i | 9.1 | i
Cc1c(C(=O)Oc2ccc(-c3cnc4ccccc4n3)cc2)cccc1[N+](=O)[O-] | i | i | i | i | i | i
S=C(Nc1ccc(Cl)c(Cl)c1)NC1CCN(Cc2ccccc2)CC1 | i | i | i | i | 22.2 | i
COc1ccc(-c2ccc3c(c2)S(=O)(=O)c2cccc(C(=O)NCc4cccc(OC(F)(F)F)c4)c2C3=O)cc1OC | i | 38.7 | nt | i | i | i
Cc1nc(N/N=C/c2ccccc2)nc(N(C)c2ccccc2)c1[N+](=O)[O-] | i | i | i | i | 10 | i
Cc1ccc(Nc2cc(C)nn2-c2nc(C)cc(C)n2)cc1 | i | i | i | i | i | i
Cc1cc(C)c(OCC(=O)Nc2nnc(C3CC3)s2)c(C)c1 | i | nt | nt | i | i | i
OC(CNCCc1ccc(Cl)cc1)COc1cc(Cl)ccc1Cl (centres undefined) | i | i | i | i | 30 | i
CN(C)c1ccnc(Oc2ccc(Cl)cc2)c1C#N | i | i | 16 | i | i | i
N#CC(C#N)=C1C=CC=CN1/C(=C\c1ccccc1Cl)C(=O)c1ccccc1 | i | 14 | i | nt | i | i
COc1ccccc1NC(=O)C(CC(C)C)NC(=O)C1CCCCC1 (centres undefined) | i | i | 41 | i | i | i
N#C/C(=C\c1ccc(N2CCOCC2)o1)C(=O)Nc1ccc(O)cc1 | i | i | i | i | i | i
COCCn1cc(C(=S)N2CCOCC2)c2ccccc21 | i | i | 33.3 | i | i | i
CCOC(=O)c1ccc(NC(=O)c2nc(S(=O)(=O)Cc3ccccc3)ncc2Cl)cc1 | i | i | i | i | i | i
CCCc1[nH]nc2c1C(c1ccoc1)C(C#N)=C(N)O2 (centres undefined) | i | i | 58 | i | i | i
COCOCCn1cc(CN2CCS(=O)(=O)N(Cc3ccc(-c4ccc(OC)cc4)cc3)C(C)C2=O)nn1 (centres undefined) | i | nt | nt | nt | i | i
O=C(CN1CCCC1)N/N=C/c1ccc(-c2cccc(Cl)c2)o1 | i | i | 32.4 | i | i | i
COc1ccc(-c2cc(C(=O)N/N=C/c3sccc3C)c3ccccc3n2)c(OC)c1 | i | i | 41 | i | i | i
Cc1cccc(NC(=O)NNC(=O)c2ccccn2)c1 | i | i | nt | i | i | i
CCCCn1c(NC(C)=O)c(C#N)c2nc3ccccc3nc21 | i | i | i | i | i | i
CN(c1ccc(OCC(=O)OCC(=O)NC2CCCC2)cc1)S(=O)(=O)c1ccc2ccccc2c1 | i | i | i | i | i | i
c1ccc(CC[C@@H]2CC[C@@H](CCc3ccccc3)N2)cc1 | i | i | nt | i | 8.4 | i
Cc1cc(OCC(=O)OC(C)C(=O)NC2CC2)c(C(C)C)cc1Cl (centres undefined) | i | nt | nt | nt | i | i
O=C1[C@H](Cc2ccccc2)NCC=CC[C@H](c2ccc(Cl)cc2)N1Cc1ccccc1 | i | nt | nt | nt | 8.6 | i
CCn1c(Cl)c(C=O)s/c1=N\S(=O)(=O)c1ccccc1 | i | 56 | i | i | i | i
CCN(CCCNC(=O)CNC(=O)c1nn(-c2ccc(OC)c(OC)c2)c(=O)c2ccccc12)c1ccccc1 | i | i | i | i | i | i
CCOC(=O)CS(=O)(=O)c1nc(-c2ccccc2)cc(C(F)(F)F)n1 | i | 8.7 | i | i | i | i
O=c1c(-c2nnc(SCc3ccc(Cl)cc3)o2)cccn1Cc1ccccc1 | i | i | 25 | i | i | i
COC[C@@H]1CCCN1c1ccc2c(c1)O[C@H](COCc1ccccc1)CN([C@@H](C)c1ccccc1)S2(=O)=O | i | nt | nt | nt | nt | nt
